Columns and labels:
Mus musculus [1] = test: In vivo inhibition of mTORC2-mediated phosphorylation of AKT at […] in human MCF7 cells xenografted into athymic nude mouse at 100 mg/kg, po after 16 hrs by Western blotting analysis relative to control; assay type: functional; details: MCF7, 16 h
Outline: (§1)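 MCF-7 cells (DMEM, 10% FBS) were implanted subcutaneously at 5 × 10^6 cells in 50% cold HBSS/50% growth-factor-reduced matrigel into the hindflank of 5−8 week old female nude mice. At tumor size 40−150 mg, mice received a single oral dose of 100 mg/kg. Tumor lysates were pooled per group. Phospho-AKT (S473, T308), p70S6K (T389), S6 (S240/244) and 4E-BP1 (T37/46) were measured by Western blot normalized to α-tubulin.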

Mus musculus [2] = test: In vivo inhibition of mTORC1-mediated phosphorylation of pS6 at (serine 240/244) in human PC3 cells xenografted into athymic nude mouse at 100 mg/kg, po after 4 hrs by Western blotting analysis relative to control; assay type: functional; details: PC-3, 4 h
Outline: (§2)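 PC-3 cells grown in DMEM with 20% FBS were implanted subcutaneously at 3 × 10^6 cells in ice-cold HBSS into the hindflank of 5−8 week old male nude mice. At tumor size 200−500 mg, mice received a single oral dose of 100 mg/kg. Plasma and tumors were collected at 1, 4, 8, 16, 24 and 32 h. Tumor lysates from each group (n = 5) were pooled. Phospho-proteins were quantified by Western blot and normalized to α-tubulin.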

[3] = molecular target: Vascular endothelial growth factor receptor 1 (Homo sapiens, UniProt P17948); test: Inhibition of FLT1 (unknown origin)
[4] = Oral bioavailability in CD rat at 3 mg/kg; assay type: ADME, organism-based; details: in vivo
Outline: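 For single-dose PK, compound was given intravenously and by oral gavage as a solution in EPW (5% ethanol/45% PEG400/water + 1:2 HCl m/m). Doses were 10 mg/kg in female athymic nude mice and 3 mg/kg in female CD rats and male beagle dogs.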

[5] = Cmax in cynomolgus monkey at 3 mg/kg, po; assay type: ADME, organism-based, Macaca fascicularis; design: dose 3 mg/kg, route oral; details: in vivo
Outline: (§3)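 Single-dose PK: female athymic nude mice (10 mg/kg), female CD rats and male beagle dogs (3 mg/kg), male cynomolgus monkeys (3 mg/kg), given iv and by oral gavage. Solution in EPW (5% ethanol/45% PEG400/water), with 1:2 HCl (m/m) for mouse, rat and dog and 1:1.5 HCl (m/m) for monkey. Plasma levels followed over 24 h.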

[6] = molecular target: Receptor tyrosine-protein kinase erbB-2 (Homo sapiens, UniProt P04626); test: Inhibition of ERBB2 (unknown origin)
Outline: (§4)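 Part of a 141-protein-kinase selectivity panel run either in house or by an outside contract lab. IC50 is reported as the average of at least two determinations.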

[7] = Plasma concentration in mouse at 100 mg/kg, po after 1 hr; assay type: ADME, organism-based; design: dose 100 mg/kg, route oral
Mus musculus [8] = test: In vivo inhibition of mTOR1-mediated phosphorylation of p70S6K at […] in human MCF7 cells xenografted into athymic nude mouse at 100 mg/kg, po after 8 hrs by Western blotting analysis relative to control; assay type: functional; details: MCF7, 8 h
Mus musculus [9] = test: In vivo inhibition of mTORC1-mediated phosphorylation of 4EBP1 at ([…]) in human MCF7 cells xenografted into athymic nude mouse at 100 mg/kg, po after 1 hr by Western blotting analysis relative to control; assay type: functional; details: MCF7, 1 h
[10] = Clearance in CD rat at 3 mg/kg, iv; assay type: ADME, organism-based; design: dose 3 mg/kg, route intravenous; details: in vivo; outline: as §3
Mus musculus [11] = test: In vivo inhibition of mTORC2-mediated phosphorylation of AKT at serine 473 in human MCF7 cells xenografted into athymic nude mouse at 100 mg/kg, po after 4 hrs by Western blotting analysis relative to control; assay type: functional; details: MCF7, 4 h; outline: as §1
[12] = Oral bioavailability in cynomolgus monkey at 3 mg/kg; assay type: ADME, organism-based, Macaca fascicularis; details: in vivo
Outline: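 Male cynomolgus monkeys received 3 mg/kg intravenously and by oral gavage as a solution in EPW (5% ethanol/45% PEG400/water + 1:1.5 HCl m/m).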

[13] = molecular target: Mast/stem cell growth factor receptor Kit (Homo sapiens, UniProt P10721); test: Inhibition of KIT (unknown origin)
[14] = Drug uptake in tumor of athymic mouse xenografted with human PC3 cells at 100 mg/kg, po after 32 hrs; assay type: ADME, organism-based, Neoplasm, PC-3; design: dose 100 mg/kg, route oral; details: in vivo, BLD = below limit of detection
Outline: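 PC-3 cells (3 × 10⁶, passages 10–14, in ice-cold HBSS) were implanted sc in 5–8 week old male nude mice. Tumors of 200–500 mg received a single oral 100 mg/kg dose. Plasma and tumor were collected at 1, 4, 8, 16, 24 and 32 h and homogenized in buffer. Lysates were pooled per group (n = 5), and phospho-proteins were measured by Western blot normalized to α-tubulin.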

[15] = Plasma protein binding in rat at 5 uM; assay type: ADME, cell-free; details: read-out: PPB (converted)
[16] = Tmax in cynomolgus monkey at 3 mg/kg, po; assay type: ADME, organism-based, Macaca fascicularis; design: dose 3 mg/kg, route oral; details: in vivo
[17] = molecular target: Voltage-gated inwardly rectifying potassium channel KCNH2 (Homo sapiens, UniProt Q12809); test: Activity at human ERG by patch clamp technique
Outline: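 hERG current measured by manual patch clamp.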

Mus musculus [18] = test: In vivo inhibition of mTORC2-mediated phosphorylation of AKT at serine 473 in human MCF7 cells xenografted into athymic nude mouse at 100 mg/kg, po after 1 hr by Western blotting analysis relative to control; assay type: functional; details: MCF7, 1 h; outline: as §1
Mus musculus [19] = test: In vivo inhibition of mTORC1-mediated phosphorylation of 4EBP1 at ([…]) in human PC3 cells xenografted into athymic nude mouse at 100 mg/kg, po after 8 hrs by Western blotting analysis relative to control; assay type: functional; details: PC-3, 8 h; outline: as §2
Focal adhesion kinase 1 = Focal adhesion kinase 1 (Homo sapiens, UniProt Q05397); test: Inhibition of FAK (unknown origin); outline: as §4
[20] = molecular target: Heat shock protein HSP 90-beta (Homo sapiens, UniProt P08238); test: Inhibition of HSP90 (unknown origin)
[21] = Clearance in athymic nude mouse at 10 mg/kg, iv; assay type: ADME, organism-based; design: dose 10 mg/kg, route intravenous; details: in vivo; outline: as §3
[22] = Apparent permeability across MDCK cells; assay type: ADME, cell-based, Canis lupus familiaris; details: dog
Mus musculus [23] = test: In vivo inhibition of mTORC2-mediated phosphorylation of AKT at serine 473 in human MCF7 cells xenografted into athymic nude mouse at 100 mg/kg, po after 16 hrs by Western blotting analysis relative to control; assay type: functional; details: MCF7, 16 h; outline: as §1
[24] = Cmax in athymic nude mouse at 10 mg/kg, po; assay type: ADME, organism-based; design: dose 10 mg/kg, route oral; details: in vivo; outline: as §3
Mus musculus [25] = test: In vivo inhibition of mTORC2-mediated phosphorylation of AKT at serine 473 in human PC3 cells xenografted into athymic nude mouse at 100 mg/kg, po after 32 hrs by Western blotting analysis relative to control; assay type: functional; details: PC-3, 32 h; outline: as §2
Mus musculus [26] = test: In vivo inhibition of mTORC1-mediated phosphorylation of pS6 at (serine 240/244) in human MCF7 cells xenografted into athymic nude mouse at 100 mg/kg, po after 4 hrs by Western blotting analysis relative to control; assay type: functional; details: MCF7, 4 h; outline: as §1
[27] = molecular target: Serine/threonine-protein kinase pim-1 (Homo sapiens, UniProt P11309); test: Inhibition of PIM1 (unknown origin)
[28] = Cmax in Beagle dog at 3 mg/kg, po; assay type: ADME, organism-based, Canis lupus familiaris; design: dose 3 mg/kg, route oral; details: in vivo; outline: as §3

Heat shock protein HSP 90-beta, sequence (P08238 whole entry): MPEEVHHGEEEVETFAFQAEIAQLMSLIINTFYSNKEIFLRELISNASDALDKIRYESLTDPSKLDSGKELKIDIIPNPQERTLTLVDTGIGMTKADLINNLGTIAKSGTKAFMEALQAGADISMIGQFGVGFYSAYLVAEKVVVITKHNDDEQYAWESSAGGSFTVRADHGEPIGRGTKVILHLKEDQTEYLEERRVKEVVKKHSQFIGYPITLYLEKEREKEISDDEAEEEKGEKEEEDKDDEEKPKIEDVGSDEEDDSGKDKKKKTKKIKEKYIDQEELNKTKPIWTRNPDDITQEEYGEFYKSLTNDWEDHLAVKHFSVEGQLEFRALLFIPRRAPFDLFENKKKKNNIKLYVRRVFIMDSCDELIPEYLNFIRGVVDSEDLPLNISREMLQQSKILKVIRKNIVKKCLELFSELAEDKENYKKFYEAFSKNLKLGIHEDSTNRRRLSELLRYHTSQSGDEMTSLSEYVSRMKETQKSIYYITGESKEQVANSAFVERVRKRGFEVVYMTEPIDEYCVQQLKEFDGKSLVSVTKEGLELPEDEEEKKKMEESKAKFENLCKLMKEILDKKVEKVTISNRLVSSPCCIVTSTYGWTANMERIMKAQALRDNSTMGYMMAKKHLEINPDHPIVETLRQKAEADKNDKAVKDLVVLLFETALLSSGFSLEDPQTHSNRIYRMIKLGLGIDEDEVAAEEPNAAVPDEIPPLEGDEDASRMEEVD
Vascular endothelial growth factor receptor 1, sequence (P17948 whole entry): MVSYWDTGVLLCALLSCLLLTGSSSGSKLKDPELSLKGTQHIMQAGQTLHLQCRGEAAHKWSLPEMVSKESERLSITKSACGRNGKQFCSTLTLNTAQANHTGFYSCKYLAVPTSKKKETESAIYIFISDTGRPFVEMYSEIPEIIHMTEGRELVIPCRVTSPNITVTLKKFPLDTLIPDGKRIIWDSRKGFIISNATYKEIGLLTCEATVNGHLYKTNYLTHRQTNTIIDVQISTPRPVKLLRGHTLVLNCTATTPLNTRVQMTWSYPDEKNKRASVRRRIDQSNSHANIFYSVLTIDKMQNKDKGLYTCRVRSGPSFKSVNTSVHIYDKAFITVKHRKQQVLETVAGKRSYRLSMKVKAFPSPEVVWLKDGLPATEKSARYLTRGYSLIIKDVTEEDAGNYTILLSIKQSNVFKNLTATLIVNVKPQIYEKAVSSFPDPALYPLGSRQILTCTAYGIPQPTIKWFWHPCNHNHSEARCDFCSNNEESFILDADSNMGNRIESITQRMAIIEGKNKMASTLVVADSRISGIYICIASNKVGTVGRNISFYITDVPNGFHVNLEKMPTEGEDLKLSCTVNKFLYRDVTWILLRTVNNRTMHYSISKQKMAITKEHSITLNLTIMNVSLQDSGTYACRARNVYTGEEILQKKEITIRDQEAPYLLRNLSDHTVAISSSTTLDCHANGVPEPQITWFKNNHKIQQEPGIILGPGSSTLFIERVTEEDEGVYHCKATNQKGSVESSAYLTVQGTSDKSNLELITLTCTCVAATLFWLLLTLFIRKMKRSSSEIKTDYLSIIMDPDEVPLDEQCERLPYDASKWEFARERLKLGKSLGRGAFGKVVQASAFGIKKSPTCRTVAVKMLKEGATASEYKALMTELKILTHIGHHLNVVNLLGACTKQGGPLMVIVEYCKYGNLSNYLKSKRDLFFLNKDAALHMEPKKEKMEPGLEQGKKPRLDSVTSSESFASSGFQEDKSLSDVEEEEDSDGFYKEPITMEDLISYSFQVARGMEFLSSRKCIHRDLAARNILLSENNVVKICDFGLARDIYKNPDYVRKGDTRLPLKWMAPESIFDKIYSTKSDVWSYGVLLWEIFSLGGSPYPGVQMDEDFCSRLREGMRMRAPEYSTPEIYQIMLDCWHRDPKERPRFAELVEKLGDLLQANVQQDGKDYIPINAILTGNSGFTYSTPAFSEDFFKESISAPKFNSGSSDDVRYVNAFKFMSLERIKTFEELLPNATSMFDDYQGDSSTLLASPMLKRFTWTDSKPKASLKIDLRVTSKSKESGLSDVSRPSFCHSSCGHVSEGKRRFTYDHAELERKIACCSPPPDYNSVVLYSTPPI
Focal adhesion kinase 1, sequence (Q05397 whole entry): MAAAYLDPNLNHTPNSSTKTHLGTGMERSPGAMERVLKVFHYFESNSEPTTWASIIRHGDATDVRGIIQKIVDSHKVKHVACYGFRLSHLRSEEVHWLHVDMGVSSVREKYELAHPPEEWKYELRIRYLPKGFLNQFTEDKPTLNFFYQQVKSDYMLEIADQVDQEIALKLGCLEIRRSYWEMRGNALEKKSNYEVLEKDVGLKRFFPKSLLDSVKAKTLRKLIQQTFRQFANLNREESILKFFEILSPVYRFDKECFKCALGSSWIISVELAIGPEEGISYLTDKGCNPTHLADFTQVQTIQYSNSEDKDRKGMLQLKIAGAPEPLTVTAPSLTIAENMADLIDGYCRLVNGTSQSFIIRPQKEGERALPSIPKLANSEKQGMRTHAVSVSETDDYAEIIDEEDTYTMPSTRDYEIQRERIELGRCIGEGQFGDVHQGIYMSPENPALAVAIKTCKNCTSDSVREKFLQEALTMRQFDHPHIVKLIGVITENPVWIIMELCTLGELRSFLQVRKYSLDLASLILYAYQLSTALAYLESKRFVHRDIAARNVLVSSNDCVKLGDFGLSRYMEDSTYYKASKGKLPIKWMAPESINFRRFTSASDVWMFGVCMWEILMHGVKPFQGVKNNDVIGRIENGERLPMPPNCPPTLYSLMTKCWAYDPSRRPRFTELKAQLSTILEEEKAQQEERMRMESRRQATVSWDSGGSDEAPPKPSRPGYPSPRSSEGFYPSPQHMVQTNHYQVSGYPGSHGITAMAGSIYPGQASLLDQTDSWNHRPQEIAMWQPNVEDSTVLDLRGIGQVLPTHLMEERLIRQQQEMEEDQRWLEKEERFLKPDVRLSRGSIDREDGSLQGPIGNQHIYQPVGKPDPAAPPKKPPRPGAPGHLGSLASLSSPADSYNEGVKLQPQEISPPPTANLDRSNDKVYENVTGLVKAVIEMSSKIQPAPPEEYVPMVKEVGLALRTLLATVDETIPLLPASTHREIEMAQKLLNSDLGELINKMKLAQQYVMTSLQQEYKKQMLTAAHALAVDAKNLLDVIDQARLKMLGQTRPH
Mast/stem cell growth factor receptor Kit, sequence (P10721 whole entry): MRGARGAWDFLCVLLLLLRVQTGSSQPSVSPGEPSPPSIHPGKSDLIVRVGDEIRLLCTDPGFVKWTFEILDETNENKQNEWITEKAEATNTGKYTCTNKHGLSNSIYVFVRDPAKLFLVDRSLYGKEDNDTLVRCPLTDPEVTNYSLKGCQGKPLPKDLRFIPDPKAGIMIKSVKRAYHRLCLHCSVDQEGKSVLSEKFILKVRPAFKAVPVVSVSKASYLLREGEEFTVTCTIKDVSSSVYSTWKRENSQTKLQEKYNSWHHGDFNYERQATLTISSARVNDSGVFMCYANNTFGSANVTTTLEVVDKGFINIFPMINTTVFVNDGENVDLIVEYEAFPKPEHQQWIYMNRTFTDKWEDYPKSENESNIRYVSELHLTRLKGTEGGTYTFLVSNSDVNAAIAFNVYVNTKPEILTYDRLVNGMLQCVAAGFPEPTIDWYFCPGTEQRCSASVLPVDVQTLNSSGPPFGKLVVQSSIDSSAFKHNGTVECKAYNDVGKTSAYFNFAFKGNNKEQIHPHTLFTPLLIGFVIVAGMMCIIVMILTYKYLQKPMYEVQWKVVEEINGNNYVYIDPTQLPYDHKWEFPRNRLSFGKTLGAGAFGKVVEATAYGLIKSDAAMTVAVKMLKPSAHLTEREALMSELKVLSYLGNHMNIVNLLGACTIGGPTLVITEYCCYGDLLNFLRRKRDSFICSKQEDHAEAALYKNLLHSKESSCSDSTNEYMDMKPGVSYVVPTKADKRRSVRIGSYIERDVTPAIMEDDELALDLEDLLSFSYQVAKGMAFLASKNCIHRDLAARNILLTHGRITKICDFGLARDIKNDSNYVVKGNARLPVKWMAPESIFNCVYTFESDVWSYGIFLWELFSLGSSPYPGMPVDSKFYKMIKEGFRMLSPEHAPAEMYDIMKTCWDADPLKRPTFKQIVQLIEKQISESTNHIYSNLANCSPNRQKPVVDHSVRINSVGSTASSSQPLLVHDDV
Serine/threonine-protein kinase pim-1, sequence (P11309 whole entry): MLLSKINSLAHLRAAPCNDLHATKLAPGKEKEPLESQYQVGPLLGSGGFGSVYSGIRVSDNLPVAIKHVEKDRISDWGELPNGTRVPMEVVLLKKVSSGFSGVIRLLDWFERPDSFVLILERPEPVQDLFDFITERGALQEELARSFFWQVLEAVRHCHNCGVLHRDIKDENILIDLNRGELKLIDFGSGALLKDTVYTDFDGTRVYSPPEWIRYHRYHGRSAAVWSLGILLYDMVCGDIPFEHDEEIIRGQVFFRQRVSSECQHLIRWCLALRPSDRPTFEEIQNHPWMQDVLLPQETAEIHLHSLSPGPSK

Structure (SMILES): Cc1c(C(=O)N2CCOc3ccc(-c4ccc(N)nc4)cc3C2)ccc(S(C)(=O)=O)c1F
- inhibition in vivo at 100 mg/kg (Mus musculus [1]): 43%
- inhibition in vivo at 100 mg/kg (Mus musculus [2]): 90%
- IC50 [3]: > 3.5 µM
- bioavailability [4]: 25.6%
- Cmax [5]: 250 nM
- IC50 [6]: > 3.5 µM
- concentration at 1 h [7]: 22000 nM
- inhibition in vivo at 100 mg/kg (Mus musculus [8]): 81%
- inhibition in vivo at 100 mg/kg (Mus musculus [9]): 94%
- clearance [10]: 21.2 mL/min/kg
- inhibition in vivo at 100 mg/kg (Mus musculus [11]): 87%
- bioavailability [12]: 53.4%
- IC50 [13]: > 3.5 µM
- Drug uptake [14]: BLD
- fraction unbound at 5 µM [15]: 0.15
- Tmax [16]: 2 h
- Activity [17]: 15.9 µM
- inhibition in vivo at 100 mg/kg (Mus musculus [18]): 93%
- inhibition in vivo at 100 mg/kg (Mus musculus [19]): 92%
- IC50 (Focal adhesion kinase 1): > 3.5 µM
- IC50 [20]: > 3.5 µM
- clearance [21]: 45.8 mL/min/kg
- Papp [22]: 15.1 ×10⁻⁶ cm/s
- inhibition in vivo at 100 mg/kg (Mus musculus [23]): 69%
- Cmax [24]: 1300 nM
- inhibition in vivo at 100 mg/kg (Mus musculus [25]): 10%
- inhibition in vivo at 100 mg/kg (Mus musculus [26]): 94%
- IC50 [27]: > 3.5 µM
- Cmax [28]: 1660 nM

From ChEMBL document CHEMBL2331117 (J Med Chem, 2013)
